# Key:
# [1] = target: Substance-P receptor (Homo sapiens, UniProt P25103); test: Displacement of [125I]-labeled SP from human Tachykinin receptor 1 expressed in CHO cells; type: cell-based
# Outline: (§1)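 Human receptor expressed in CHO cells; values are given as mean with SD from 3 determinations unless otherwise stated.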
# [2] = Physicochemical property was determined; type: ADME
# [3] = tested on: Cavia porcellus; test: SP-induced dermal inflammation assay in guinea pig after peroral administration followed by SP challenge id after 1 hr; type: functional; settings: oral, read-out: ID50 (the source's name)
# Outline: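 Guinea pigs received antagonist orally, then an intradermal substance P challenge 1 h later. Read-out was SP-induced plasma extravasation in skin. Dose–response data used 5–12 animals per data point.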
# [4] = Inhibition of [3H]diltiazem binding to L-type [Ca2+] channel in rabbit skeletal muscle; type: tissue-based, Oryctolagus cuniculus, Muscle tissue
# [5] = target: T1, Neuromedin-K receptor (Homo sapiens, UniProt P29371); test: Displacement of [125I]-labeled SP from the human Tachykinin receptor 3 expressed in CHO cells; type: cell-based; outline: as §1
# T1 sequence (P29371 whole entry): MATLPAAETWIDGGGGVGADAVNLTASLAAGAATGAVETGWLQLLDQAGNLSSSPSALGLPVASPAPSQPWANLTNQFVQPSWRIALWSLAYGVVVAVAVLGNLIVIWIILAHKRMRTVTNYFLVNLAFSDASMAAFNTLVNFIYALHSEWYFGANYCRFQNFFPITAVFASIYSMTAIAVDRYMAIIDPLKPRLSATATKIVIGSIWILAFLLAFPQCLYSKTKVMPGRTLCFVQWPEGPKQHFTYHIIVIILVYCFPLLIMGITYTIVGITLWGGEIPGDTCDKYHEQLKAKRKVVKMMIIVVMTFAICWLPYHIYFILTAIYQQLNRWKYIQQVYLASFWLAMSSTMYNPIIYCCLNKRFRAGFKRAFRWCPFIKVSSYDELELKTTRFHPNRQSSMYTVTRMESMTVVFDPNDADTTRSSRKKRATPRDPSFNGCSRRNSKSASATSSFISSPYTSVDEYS
# [6] = target: T2, Substance-K receptor (Homo sapiens, UniProt P21452); test: Displacement of [125I]-labeled SP from the human Tachykinin receptor 2 expressed in CHO cells; type: cell-based; outline: as §1
# T2 sequence (P21452 whole entry): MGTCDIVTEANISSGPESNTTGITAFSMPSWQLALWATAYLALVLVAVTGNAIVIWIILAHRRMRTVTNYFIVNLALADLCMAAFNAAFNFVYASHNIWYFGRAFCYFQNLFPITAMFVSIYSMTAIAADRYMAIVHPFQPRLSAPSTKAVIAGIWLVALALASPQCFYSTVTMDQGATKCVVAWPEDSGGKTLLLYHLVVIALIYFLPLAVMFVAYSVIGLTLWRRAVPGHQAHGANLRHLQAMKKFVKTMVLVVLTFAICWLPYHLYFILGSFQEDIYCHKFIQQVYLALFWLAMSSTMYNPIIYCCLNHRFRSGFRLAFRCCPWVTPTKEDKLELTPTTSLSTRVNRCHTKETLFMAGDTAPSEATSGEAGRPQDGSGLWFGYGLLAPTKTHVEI
# [7] = Physicochemical property pKa of benzyl amine was determined
# [8] = Physicochemical property pKa of piperdine amine was determined
# Sequence of Substance-P receptor (P25103 whole entry): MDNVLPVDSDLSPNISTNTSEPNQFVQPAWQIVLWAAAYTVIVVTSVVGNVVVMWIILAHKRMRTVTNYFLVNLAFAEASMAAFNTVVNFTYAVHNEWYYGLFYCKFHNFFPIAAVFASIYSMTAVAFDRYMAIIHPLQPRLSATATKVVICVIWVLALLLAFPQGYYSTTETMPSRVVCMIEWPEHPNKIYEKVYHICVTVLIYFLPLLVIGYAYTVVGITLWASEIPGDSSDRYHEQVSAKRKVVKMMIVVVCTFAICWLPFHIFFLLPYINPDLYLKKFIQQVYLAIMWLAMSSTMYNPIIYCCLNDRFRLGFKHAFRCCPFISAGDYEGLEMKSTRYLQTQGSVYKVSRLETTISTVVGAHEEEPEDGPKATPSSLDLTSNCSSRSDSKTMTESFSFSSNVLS
SMILES,IC50 [1] [nM],other results
O=C(O)CN1CCO[C@H](OCc2cc(C(F)(F)F)cc(C(F)(F)F)c2)[C@@H]1c1ccccc1,66,
FC(F)(F)c1cc(CO[C@@H]2OCCN[C@H]2c2ccccc2)cc(C(F)(F)F)c1 (stereo in doubt; 12),376,
FC(F)(F)c1cc(CO[C@H]2OCCN[C@@H]2c2ccccc2)cc(C(F)(F)F)c1 (stereo in doubt; 13),287,
FC(F)(F)c1cc(CO[C@@H]2OCCN[C@@H]2c2ccccc2)cc(C(F)(F)F)c1 (stereo in doubt; 14),59,
FC(F)(F)c1cc(CO[C@H]2OCCN[C@@H]2c2ccccc2)cc(C(F)(F)F)c1 (stereo in doubt; 20),21,
FC(F)(F)c1cc(CO[C@@H]2OCCN[C@@H]2c2ccccc2)cc(C(F)(F)F)c1 (stereo in doubt; 21),116,
FC(F)(F)c1cc(CO[C@@H]2OCCN[C@H]2c2ccccc2)cc(C(F)(F)F)c1 (stereo in doubt; 22),19,
COc1ccccc1CN[C@H]1CCCN[C@H]1c1ccccc1 [CP-99994],,pKa [7]: 4; pKa [8]: 8.7; ED50 [3]: 1.6 mg/kg; IC50 [4]: 4 µM

# More lines, in order of falling IC50 [1], values ahead:
IC50 [1] [nM],SMILES,other results
1.6,COC(=O)CN1CCO[C@H](OCc2cc(C(F)(F)F)cc(C(F)(F)F)c2)[C@@H]1c1ccccc1,
1.1,NC(=O)CN1CCO[C@H](OCc2cc(C(F)(F)F)cc(C(F)(F)F)c2)[C@@H]1c1ccccc1,
0.13,FC(F)(F)c1cc(CO[C@H]2OCCN(Cn3cncn3)[C@H]2c2ccccc2)cc(C(F)(F)F)c1,
0.09,O=c1[nH]nc(CN2CCO[C@H](OCc3cc(C(F)(F)F)cc(C(F)(F)F)c3)[C@@H]2c2ccccc2)[nH]1,pKa [2]: < 3; ED50 [3]: 0.009 mg/kg; IC50 [4]: 11 µM; IC50 [5]: 150 nM; IC50 [6]: 7 µM

# Reference: ChEMBL document CHEMBL1129558, “2(S)-((3,5-bis(trifluoromethyl)benzyl)-oxy)-3(S)-phenyl-4- ((3-oxo-1,2,4-triazol-5-yl)methyl)morpholine (1): a potent, orally active, morpholine-based human neurokinin-1 receptor antagonist” (J Med Chem, 1996)
